Results gathered from unrelated publications.
Protocols differ between the studies behind these lines.
Target: Serine/threonine-protein kinase pim-2 (PIM2, Homo sapiens, UniProt Q9P1W9)

SMILES	observed	mode	technique	concentration	endpoint	result
Cn1cc(-c2cccc(N3CCc4c(sc5c4CC(C)(C)C5)C3=O)c2CO)cc(Nc2ccncn2)c1=O	enzyme activity	inhibitor	–	1 µM	inhibition	1%
C#Cc1n[nH]c2c(-c3cn(C(C)c4ccccn4)c(=O)[nH]c3=O)cc(F)cc12 (stereo not drawn)	enzyme activity	inhibitor	–	1 µM	inhibition	-1.5%
COc1cc(Nc2ncc(F)c(Nc3ccc4c(n3)NC(=O)C(C)(C)O4)n2)cc(OC)c1OC	binding	–	competition with immobilised ligand	10 µM	inhibition	0%
COc1ncccc1-c1cnn2ccc(N3CCN(C(=O)OC(C)C)CC3)nc12	binding	–	competition with immobilised ligand	1 µM	remaining binding	100%
C#Cc1n[nH]c2c(-c3cn([C@@H](C)c4ccccc4)c(=O)[nH]c3=O)cc(F)cc12	enzyme activity	inhibitor	–	0.1 µM	inhibition	3.2%
Cn1cncc1[C@](O)(COc1ccc(C#N)cc1-c1ccc(OC(F)(F)F)cc1)c1ccc(C#N)cc1	cell-free assay	–	competition with immobilised ligand	1 µM	remaining binding	84%
Cn1cc(-c2cc(F)cc(N3CCn4c(cc5c4CCCC5)C3=O)c2CO)cc(Nc2ccc(N3CCN(C4COC4)CC3)cn2)c1=O	enzyme activity	inhibitor	–	0.1 µM	inhibition	-1%
N#CC1(c2ccccn2)CCN(Cc2cc(C(=O)O)c(=O)n3ccccc23)CC1	cell-free assay	–	competition with immobilised ligand	1 µM	remaining binding	100%
CC(C)(C)c1cc(C=C(C#N)C#N)cc(Br)c1O	enzyme activity	inhibitor	–	0.5 µM	remaining activity	115%
Nc1ncc(-c2nc(N3CCOCC3)nc(N3CCOCC3)n2)c(C(F)F)n1	binding	–	competition with immobilised ligand	10 µM	remaining binding	92%
O=c1[nH]c2ccccc2n1C1CCN(Cc2ccc(-c3[nH]c4cc5ncnc5cc4nc3-c3ccccc3)cc2)CC1	cell-free assay	–	–	0.5 µM	remaining signal	111%
Cc1nn(C)cc1-c1nc2c(N3CCN(Cc4ccc(Cl)cc4)CC3)c(Cl)cnc2[nH]1	binding	–	competition with immobilised ligand	1 µM	remaining binding	100%
